The values that follow come from paper PMC11588060 (Proceedings of the National Academy of Sciences of the …, 2024).

Counter-ions that a name gives are not always drawn. Like-named read-outs stand apart in the source and are kept apart here.

The test system of assay [1] is SfnG. As to conditions: cited from earlier work.
In assay [2] the target is T1, SfnG (Pseudomonas fluorescens, UniProt Q3KC85).
T1 sequence (Q3KC85 1-364): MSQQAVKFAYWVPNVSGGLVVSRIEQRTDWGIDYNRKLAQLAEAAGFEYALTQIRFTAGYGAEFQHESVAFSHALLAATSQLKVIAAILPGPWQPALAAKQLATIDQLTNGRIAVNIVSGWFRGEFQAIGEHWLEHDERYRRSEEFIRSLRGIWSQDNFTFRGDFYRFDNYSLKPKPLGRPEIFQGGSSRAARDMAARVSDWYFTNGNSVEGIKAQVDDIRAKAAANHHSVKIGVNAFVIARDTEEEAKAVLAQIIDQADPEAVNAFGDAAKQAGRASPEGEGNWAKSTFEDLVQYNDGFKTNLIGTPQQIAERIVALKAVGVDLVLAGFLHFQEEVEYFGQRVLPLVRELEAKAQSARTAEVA
The assay can be described thus: Surface plasmon resonance flavin binding assay, SfnG captured on NTA sensor chip.

Assay [3] concerns the target SsuD. As to conditions: read-out: KD for FMN binding; E. coli SsuD; cited from earlier work.
The target of assay [4] is T2, MsuE (Pseudomonas fluorescens, UniProt Q3K9A2).
T2 sequence (Q3K9A2 1-187): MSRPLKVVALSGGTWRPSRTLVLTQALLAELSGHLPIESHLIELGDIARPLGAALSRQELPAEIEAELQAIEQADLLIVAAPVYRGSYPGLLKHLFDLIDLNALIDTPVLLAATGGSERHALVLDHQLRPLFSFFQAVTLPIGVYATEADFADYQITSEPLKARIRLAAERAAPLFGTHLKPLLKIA
Briefly: Fluorometric equilibrium titration of MsuE with oxidized FMN. Format: binding. An outline of the steps:
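Recombinant P. fluorescens enzyme titrated at equilibrium with oxidized FMN, binding followed by intrinsic protein fluorescence on a spectrofluorometer. FMN range: 0.2 µM to 400 µM for MsuC and MsuD, 0.033 µM to 260 µM for MsuE. The fit gave KD, total enzyme and R2. Values are ±SD from three assay replicates.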

For assay [5], the target named is T1, SfnG. The assay can be described thus: Mixed dialkylsulfone monooxygenation endpoint assay. Format: biochemical. The conditions noted are these: 1 mM substrate, 8 µM SfnG, 1 µM MsuE, 500 µM NADH, 2 µM FMN, 30 °C, 80 min.

For the compound `C[S+](C)[O-]` [DMSO], in assay [1], the “SfnG activity against the compound” value is “not active”.
As usually defined, the koff is the rate constant with which the complex falls apart. As a reminder, the Kd is the equilibrium constant for the complex coming apart. Turning to `Cc1cc2nc3c(=O)[nH]c(=O)nc-3n(C[C@H](O)[C@H](O)[C@H](O)COP(=O)(O)O)c2cc1C` [FMN, riboflavin 5´-monophosphate sodium salt], the koff in assay [2] came to 0.42 s⁻¹; in assay [2] (read-out: koff rate constant with DMSO2 in the running buffer), 0.00836 s⁻¹. Besides, the “fold decrease in KD by SPR with 1% (v/v) DMSO in the running buffer” value in assay [2] (FMN binding to SfnG, with 1% (v/v) DMSO versus without) came out at 2.7 fold. Further, the Kd in assay [3] was 10 µM; in assay [4], 0.54 ± 0.06 µM.
With `CCS(=O)(=O)CC` [diethylsulfone], the “product(s) of conversion by SfnG (1H NMR endpoint assay)” value in assay [5] is given as “ethanesulfinate”.
